In ChEMBL document CHEMBL1121371, “Antihypertensive 5,6-diarylpyridazin-3-ones” (1980):
“And” between values parts separate entries of the source, which are not always exact repeats. Identical values can stand only once.

Legend:
Rattus norvegicus [1] = assay: Antihypertensive activity in spontaneously hypertensive rats was measured as average blood pressure at 25 mg/kg, p.o. before predose; type: functional; conditions: route oral
How it was run: (§1)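 Spontaneously hypertensive rats aged 12 to 16 weeks, in groups of five with systolic pressure of 170 mmHg or more. Oral dosing as a solution or suspension in 0.25% methylcellulose, 5 mL/kg, with a vehicle control group. Tail-cuff systolic pressure was read predose and 4 and 24 h after each of two doses. Values were compared with predose by Student's t test.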

Rattus norvegicus [2] = assay: Antihypertensive activity in spontaneously hypertensive rats was measured as average blood pressure at 25 mg/kg, p.o. after 24 hours of postdose-2; type: functional; conditions: route oral; how it was run: as §1
Rattus norvegicus [3] = assay: Antihypertensive activity in spontaneously hypertensive rats was measured as average blood pressure at 25 mg/kg, p.o. after 4 hours of postdose-1.; type: functional; conditions: route oral; how it was run: as §1
Rattus norvegicus [4] = assay: Antihypertensive activity in spontaneously hypertensive rats was measured as average blood pressure at 25 mg/kg, p.o. after 4 hours of postdose-2; type: functional; conditions: route oral; how it was run: as §1
Rattus norvegicus [5] = assay: Antihypertensive activity in spontaneously hypertensive rats was measured as average blood pressure at 25 mg/kg, p.o. after 24 hours of postdose-1; type: functional; conditions: route oral; how it was run: as §1
Rattus norvegicus [6] = assay: Antihypertensive activity in […] hypertensive rats was measured as average blood pressure at 50 mg/kg, p.o. before predose; type: functional; conditions: route oral
Rattus norvegicus [7] = assay: Antihypertensive activity in spontaneously hypertensive rats was measured as average blood pressure at 30 mg/kg, p.o. after 4 hours of postdose-2; type: functional; conditions: route oral; how it was run: as §1
Rattus norvegicus [8] = assay: Antihypertensive activity in spontaneously hypertensive rats was measured as average blood pressure at 10 mg/kg, p.o. before predose; type: functional; conditions: route oral; how it was run: as §1
Rattus norvegicus [9] = assay: Antihypertensive activity in DOCA hypertensive rats was measured as average blood pressure at 10 mg/kg, p.o. after 4 hours of postdose-1.; conditions: route oral
Rattus norvegicus [10] = assay: Antihypertensive activity in DOCA hypertensive rats was measured as average blood pressure at 25 mg/kg, po before predose
Rattus norvegicus [11] = assay: Antihypertensive activity in […] hypertensive rats was measured as average blood pressure at 50 mg/kg, p.o. after 24 hours of postdose-2; type: functional; conditions: route oral
Rattus norvegicus [12] = assay: Antihypertensive activity in spontaneously hypertensive rats was measured as increase in heart rate at 100 mg/kg peroral dose; (+)=Increased heart rate; type: functional, organism-based; parameters: dose 100 mg/kg
Rattus norvegicus [13] = assay: Antihypertensive activity in spontaneously hypertensive rats was measured as average blood pressure at 100 mg/kg, po after 24 hours of postdose-2; type: functional; how it was run: as §1
Rattus norvegicus [14] = assay: Antihypertensive activity in […] hypertensive rats was measured as average blood pressure at 100 mg/kg, p.o. before predose; type: functional; conditions: route oral
Rattus norvegicus [15] = assay: Antihypertensive activity in spontaneously hypertensive rats was measured as increase in heart rate at 30 mg/kg peroral dose; (+)=Increased heart rate; type: functional, organism-based; parameters: dose 30 mg/kg
Rattus norvegicus [16] = assay: Antihypertensive activity in spontaneously hypertensive rats was measured as average blood pressure at 10 mg/kg, p.o. after 4 hours of postdose-2; type: functional; conditions: route oral; how it was run: as §1
Rattus norvegicus [17] = assay: Antihypertensive activity in […] hypertensive rats was measured as average blood pressure at 100 mg/kg, po after 4 hours of postdose-2; type: functional
Rattus norvegicus [18] = assay: Antihypertensive activity in spontaneously hypertensive rats was measured as average blood pressure at 100 mg/kg, p.o. after 4 hours of postdose; type: functional; conditions: route oral; how it was run: as §1
Rattus norvegicus [19] = assay: Antihypertensive activity in DOCA hypertensive rats was measured as average blood pressure at 10 mg/kg, p.o. after 24 hours of postdose-1; conditions: route oral
Rattus norvegicus [20] = assay: Antihypertensive activity in […] hypertensive rats was measured as average blood pressure at 50 mg/kg, p.o. after 4 hours of postdose-2; type: functional; conditions: route oral
Rattus norvegicus [21] = assay: Antihypertensive activity in spontaneously hypertensive rats was measured as average blood pressure at 100 mg/kg, p.o. after 4 hours of postdose-2; type: functional; conditions: route oral; how it was run: as §1
Rattus norvegicus [22] = assay: Antihypertensive activity in spontaneously hypertensive rats was measured as average blood pressure at 30 mg/kg, po after 4 hours of postdose-1.; type: functional; how it was run: as §1
Rattus norvegicus [23] = assay: Antihypertensive activity in DOCA hypertensive rats was measured as average blood pressure at 10 mg/kg, p.o. after 24 hours of postdose-2; conditions: route oral
Rattus norvegicus [24] = assay: Antihypertensive activity in spontaneously hypertensive rats was measured as average blood pressure at 30 mg/kg, p.o. after 24 hours of postdose-2; type: functional; conditions: route oral; how it was run: as §1
Rattus norvegicus [25] = assay: Antihypertensive activity in […] hypertensive rats was measured as average blood pressure at 100 mg/kg, p.o. after 24 hours of postdose-2; type: functional; conditions: route oral
Rattus norvegicus [26] = assay: Antihypertensive activity in […] hypertensive rats was measured as average blood pressure at 100 mg/kg, p.o. after 24 hours of postdose-1; type: functional; conditions: route oral
Rattus norvegicus [27] = assay: Antihypertensive activity in […] hypertensive rats was measured as average blood pressure at 100 mg/kg, p.o. after 4 hours of postdose-1.; type: functional; conditions: route oral
Rattus norvegicus [28] = assay: Antihypertensive activity in spontaneously hypertensive rats was measured as average blood pressure at 30 mg/kg, p.o. after 24 hours of postdose-1; type: functional; conditions: route oral; how it was run: as §1
Rattus norvegicus [29] = assay: Antihypertensive activity in DOCA hypertensive rats was measured as average blood pressure at 10 mg/kg, p.o. after 4 hours of postdose-2; conditions: route oral
Rattus norvegicus [30] = assay: Antihypertensive activity in spontaneously hypertensive rats was measured as average blood pressure at 100 mg/kg, p.o. before predose; type: functional; conditions: route oral; how it was run: as §1
Rattus norvegicus [31] = assay: Antihypertensive activity in DOCA hypertensive rats was measured as average blood pressure at 10 mg/kg, p.o. before predose; conditions: route oral
Rattus norvegicus [32] = assay: Antihypertensive activity in spontaneously hypertensive rats was measured as average blood pressure at 10 mg/kg, p.o. after 24 hours of postdose-1; type: functional; conditions: route oral; how it was run: as §1
Rattus norvegicus [33] = assay: Antihypertensive activity in DOCA hypertensive rats was measured as average blood pressure at 25 mg/kg, p.o. after 24 hours of postdose-1; conditions: route oral
Rattus norvegicus [34] = assay: Antihypertensive activity in […] hypertensive rats was measured as average blood pressure at 50 mg/kg, p.o. after 4 hours of postdose-1; type: functional; conditions: route oral
Rattus norvegicus [35] = assay: Antihypertensive activity in spontaneously hypertensive rats was measured as average blood pressure at 30 mg/kg, p.o. before predose; type: functional; conditions: route oral; how it was run: as §1
Rattus norvegicus [36] = assay: Antihypertensive activity in […] hypertensive rats was measured as average blood pressure at 100 mg/kg, p.o. after 4 hours of postdose-1; type: functional; conditions: route oral
Rattus norvegicus [37] = assay: Antihypertensive activity in DOCA hypertensive rats was measured as average blood pressure at 25 mg/kg, p.o. after 24 hours of postdose-2; conditions: route oral
Rattus norvegicus [38] = assay: Antihypertensive activity in spontaneously hypertensive rats was measured as increase in heart rate at 10 mg/kg peroral dose; (+)=Increased heart rate; type: functional, organism-based; parameters: dose 10 mg/kg
Rattus norvegicus [39] = assay: Antihypertensive activity in spontaneously hypertensive rats was measured as average blood pressure at 10 mg/kg, p.o. after 4 hours of postdose-1.; type: functional; conditions: route oral; how it was run: as §1
Rattus norvegicus [40] = assay: Antihypertensive activity in DOCA hypertensive rats was measured as average blood pressure at 25 mg/kg, p.o. after 4 hours of postdose-2; conditions: route oral
Rattus norvegicus [41] = assay: Antihypertensive activity in spontaneously hypertensive rats was measured as average blood pressure at 100 mg/kg, p.o. after 24 hours of postdose-1.; type: functional; conditions: route oral; how it was run: as §1
Rattus norvegicus [42] = assay: Antihypertensive activity in […] hypertensive rats was measured as average blood pressure at 50 mg/kg, p.o. after 24 hours of postdose-1; type: functional; conditions: route oral
Rattus norvegicus [43] = assay: Antihypertensive activity in spontaneously hypertensive rats was measured as average blood pressure at 10 mg/kg, p.o. after 24 hours of postdose-2; type: functional; conditions: route oral; how it was run: as §1
Rattus norvegicus [44] = assay: Antihypertensive activity in spontaneously hypertensive rats was measured as average blood pressure at 100 mg/kg, p.o. after 24 hours of postdose; type: functional; conditions: route oral; how it was run: as §1
Rattus norvegicus [45] = assay: Antihypertensive activity in spontaneously hypertensive rats was measured as change in heart rate at 100 mg/kg peroral dose; No significant change is heart rate; type: functional; conditions: route oral

Br.CC(=O)c1c(-c2ccc(Cl)cc2)c(-c2ccc(Cl)cc2)nn(CCN)c1=O
BP (Rattus norvegicus [1]): 194 mmHg | BP (Rattus norvegicus [2]): 183 mmHg | BP (Rattus norvegicus [3]): 184 mmHg | BP (Rattus norvegicus [4]): 177 mmHg | BP (Rattus norvegicus [5]): 162 mmHg

CC(=O)c1c(-c2ccc(Cl)cc2)c(-c2ccc(Cl)cc2)nn(CCO)c1=O
BP (Rattus norvegicus [6]): 224 mmHg | BP (Rattus norvegicus [7]): 164 mmHg | BP (Rattus norvegicus [8]): 202 mmHg | BP (Rattus norvegicus [9]): 191 mmHg | BP (Rattus norvegicus [10]): 235 mmHg | BP (Rattus norvegicus [11]): 213 mmHg | Heart rate (Rattus norvegicus [12]): Increased heart rate | BP (Rattus norvegicus [13]): 193 mmHg | BP (Rattus norvegicus [14]): 222 mmHg and 125 mmHg | Heart rate (Rattus norvegicus [15]): Increased heart rate | BP (Rattus norvegicus [16]): 191 mmHg | BP (Rattus norvegicus [17]): 164 mmHg and 127 mmHg | BP (Rattus norvegicus [18]): 173 mmHg | BP (Rattus norvegicus [19]): 192 mmHg | BP (Rattus norvegicus [20]): 182 mmHg | BP (Rattus norvegicus [21]): 174 mmHg | BP (Rattus norvegicus [22]): 200 mmHg | BP (Rattus norvegicus [23]): 210 mmHg | BP (Rattus norvegicus [24]): 206 mmHg | BP (Rattus norvegicus [25]): 195 mmHg and 130 mmHg | BP (Rattus norvegicus [26]): 178 mmHg and 125 mmHg | BP (Rattus norvegicus [27]): 123 mmHg | BP (Rattus norvegicus [28]): 192 mmHg | BP (Rattus norvegicus [29]): 188 mmHg | BP (Rattus norvegicus [30]): 218 mmHg | BP (Rattus norvegicus [31]): 224 mmHg | BP (Rattus norvegicus [32]): 203 mmHg | BP (Rattus norvegicus [33]): 191 mmHg | BP (Rattus norvegicus [34]): 171 mmHg | BP (Rattus norvegicus [35]): 213 mmHg | BP (Rattus norvegicus [36]): 169 mmHg | BP (Rattus norvegicus [37]): 208 mmHg | Heart rate (Rattus norvegicus [38]): Increased heart rate | BP (Rattus norvegicus [39]): 187 mmHg | BP (Rattus norvegicus [40]): 188 mmHg | BP (Rattus norvegicus [41]): 185 mmHg | BP (Rattus norvegicus [42]): 184 mmHg | BP (Rattus norvegicus [43]): 197 mmHg

N#Cc1c(O)nnc(-c2ccc(Cl)cc2)c1-c1ccc(Cl)cc1
BP (Rattus norvegicus [44]): 177 mmHg | BP (Rattus norvegicus [13]): 175 mmHg | Heart rate (Rattus norvegicus [45]): 0 | BP (Rattus norvegicus [18]): 171 mmHg | BP (Rattus norvegicus [21]): 173 mmHg | BP (Rattus norvegicus [30]): 205 mmHg
